Calls of active or inactive are those of the source. No cut-off for these calls is given here.
Key:
[1] = Cmax in Sprague-Dawley rat at 5 mg/kg, po; type: ADME, organism-based; design: dose 5 mg/kg, route oral; conditions: in vivo
[2] = target: 5-hydroxytryptamine receptor 2A (Homo sapiens, UniProt P28223); experiment: Inhibition of serotonin 5-HT2A receptor (unknown origin) at 1 uM
Cavia porcellus = experiment: Prokinetic activity at guinea pig colonic transit model assessed as reduction in time taken for excretion of first pellet at 0.03 mg/kg, sc by carmine red dye-based assay relative to vehicle-treated control; type: functional; design: scale not given: the % may be the effect or the level left; conditions: route subcutaneous
Outline: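 Conscious guinea pigs given sc doses of 0.03, 0.3 or 3 mg/kg or vehicle (2 mL/kg), n = 9–22 per group. Colonic transit was measured as time to excretion of the first fecal pellet containing carmine red dye marker. Compared with vehicle by ANOVA with Dunnett's post-hoc test, p < 0.05.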

[3] = AUC (0 to t) in Sprague-Dawley rat at 5 mg/kg, po; type: ADME, organism-based; design: dose 5 mg/kg, route oral; conditions: plasma
[4] = target: 5-hydroxytryptamine receptor 6 (Homo sapiens) (UniProt P50406); experiment: Inhibition of serotonin 5-HT6 receptor (unknown origin) at 1 uM
[5] = target: T1, 5-hydroxytryptamine receptor 1A (Homo sapiens) (UniProt P08908); experiment: Inhibition of serotonin 5-HT1A receptor (unknown origin) at 1 uM
T1 sequence (whole entry): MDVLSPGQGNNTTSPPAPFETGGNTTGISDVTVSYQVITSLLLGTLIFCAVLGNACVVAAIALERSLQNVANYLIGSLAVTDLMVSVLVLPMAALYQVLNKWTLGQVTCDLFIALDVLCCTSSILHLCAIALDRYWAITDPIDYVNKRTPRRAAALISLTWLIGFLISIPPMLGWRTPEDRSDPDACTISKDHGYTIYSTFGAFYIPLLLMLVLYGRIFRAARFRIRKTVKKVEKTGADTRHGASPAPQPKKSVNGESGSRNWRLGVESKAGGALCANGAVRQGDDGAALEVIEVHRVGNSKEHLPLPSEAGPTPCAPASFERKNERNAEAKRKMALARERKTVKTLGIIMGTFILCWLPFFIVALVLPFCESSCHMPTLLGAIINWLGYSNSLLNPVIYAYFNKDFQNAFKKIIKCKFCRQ

Rattus norvegicus [6] = experiment: Agonist activity at 5HT4 receptor in ID dosed rat assessed as dose required to cause esophageal relaxation of 0.1 mm; type: functional
Outline: (§1)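 Anesthetized rats dosed intraduodenally over about 0.01–10 mg/kg. Esophageal relaxation was tracked by digital sonomicrometry as the change in inter-crystal distance (mm), n = 4–6. An ED50 was derived from the dose–response, and the dose giving a 0.1 mm relaxation response was calculated.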

[7] = target: 5-hydroxytryptamine receptor 7 (Homo sapiens, UniProt P34969); experiment: Inhibition of serotonin 5-HT7 receptor (unknown origin) at 1 uM
[8] = Half life in beagle dog at 2 mg/kg, po; type: ADME, organism-based, Canis lupus familiaris; design: dose 2 mg/kg, route oral; conditions: in vivo
[9] = target: T2, 5-hydroxytryptamine receptor 3A (Homo sapiens, UniProt P46098); experiment: Binding affinity to human recombinant 5HT3 receptor
T2 sequence (P46098 whole entry): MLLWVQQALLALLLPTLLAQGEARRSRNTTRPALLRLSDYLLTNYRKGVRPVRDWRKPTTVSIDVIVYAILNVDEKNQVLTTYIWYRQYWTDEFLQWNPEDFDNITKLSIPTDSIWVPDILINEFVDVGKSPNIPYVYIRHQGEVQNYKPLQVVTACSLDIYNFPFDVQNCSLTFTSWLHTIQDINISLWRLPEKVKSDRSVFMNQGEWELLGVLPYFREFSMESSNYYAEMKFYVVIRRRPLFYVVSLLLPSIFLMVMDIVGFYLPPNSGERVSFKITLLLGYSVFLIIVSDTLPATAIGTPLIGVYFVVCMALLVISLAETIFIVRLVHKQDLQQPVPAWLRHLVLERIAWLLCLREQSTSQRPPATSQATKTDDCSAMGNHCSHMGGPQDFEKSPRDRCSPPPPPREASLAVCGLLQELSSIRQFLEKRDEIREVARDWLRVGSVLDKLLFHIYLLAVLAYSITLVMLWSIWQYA

[10] = Cardiotoxicity in dog coronary artery assessed as coronary artery constriction; type: toxicity, tissue-based, Canis lupus familiaris
[11] = target: 5-hydroxytryptamine receptor 5A (Homo sapiens) (UniProt P47898); experiment: Inhibition of serotonin 5-HT5A receptor (unknown origin) at 1 uM
[12] = target: T3, 5-hydroxytryptamine receptor 2C (Homo sapiens) (UniProt P28335); experiment: Inhibition of serotonin 5-HT2C receptor (unknown origin) at 1 uM
T3 sequence (whole entry): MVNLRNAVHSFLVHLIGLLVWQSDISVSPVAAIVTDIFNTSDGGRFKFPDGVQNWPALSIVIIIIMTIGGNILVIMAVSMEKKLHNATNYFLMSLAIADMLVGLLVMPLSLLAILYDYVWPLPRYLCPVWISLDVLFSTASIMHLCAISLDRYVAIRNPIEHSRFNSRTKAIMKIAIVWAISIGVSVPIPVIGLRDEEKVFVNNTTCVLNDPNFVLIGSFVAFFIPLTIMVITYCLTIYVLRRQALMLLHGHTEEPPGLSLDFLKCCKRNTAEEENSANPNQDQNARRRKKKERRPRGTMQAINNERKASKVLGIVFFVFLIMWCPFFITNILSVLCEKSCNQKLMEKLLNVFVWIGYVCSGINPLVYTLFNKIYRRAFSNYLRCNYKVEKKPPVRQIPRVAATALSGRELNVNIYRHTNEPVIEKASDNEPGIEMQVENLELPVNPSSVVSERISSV

[13] = Cardiotoxicity in human coronary artery assessed as coronary artery constriction; type: toxicity, tissue-based
Homo sapiens = species on record: Homo sapiens; experiment: Increase in bowel movements in healthy human at 0.1 to 20 mg after 24 hrs relative to placebo
[14] = Permeability across human Caco2 cells; type: ADME, cell-based; conditions: Caco-2, read-out: Kp
Rattus norvegicus [15] = experiment: Induction of 5-HT4 receptor-mediated esophageal relaxation in ID dosed rat; type: functional; outline: as §1
[16] = Cmax in beagle dog at 2 mg/kg, po; type: ADME, organism-based, Canis lupus familiaris; design: dose 2 mg/kg, route oral; conditions: in vivo
[17] = Half life in rat liver micrososmes; type: ADME, Microsome; conditions: liver microsomes
[18] = target: 5-hydroxytryptamine receptor 1B (Homo sapiens) (UniProt P28222); experiment: Inhibition of serotonin 5-HT1B receptor (unknown origin) at 1 uM
[19] = target: 5-hydroxytryptamine receptor 2B (Homo sapiens, UniProt P41595); experiment: Inhibition of serotonin 5-HT2B receptor (unknown origin) at 1 uM
[20] = Elimination half life in healthy human; type: ADME, organism-based; conditions: in vivo, read-out: beta t1/2 (converted)
[21] = Cardiotoxicity in pig coronary artery assessed as coronary artery constriction; type: toxicity, tissue-based, Sus scrofa
[22] = Oral bioavailability in Sprague-Dawley rat at 5 mg/kg; type: ADME, organism-based; conditions: in vivo
[23] = Oral bioavailability in beagle dog at 2 mg/kg; type: ADME, organism-based, Canis lupus familiaris; conditions: in vivo
[24] = target: T4, 5-hydroxytryptamine receptor 3A (Homo sapiens) (UniProt P46098); experiment: Inhibition of serotonin 5-HT3A receptor (unknown origin) at 1 uM
T4 sequence (whole entry): T2 sequence (P46098 whole entry)

[25] = target: 5-hydroxytryptamine receptor 1D (Homo sapiens, UniProt P28221); experiment: Inhibition of serotonin 5-HT1D receptor (unknown origin) at 1 uM
[26] = Half life in Sprague-Dawley rat at 5 mg/kg, po; type: ADME, organism-based; design: dose 5 mg/kg, route oral; conditions: in vivo
[27] = target: 5-hydroxytryptamine receptor 4 (Homo sapiens, UniProt Q13639); experiment: Agonist activity at human recombinant 5HT4 receptor assessed as cAMP accumulation relative to 5-HT; type: functional
Outline: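 cAMP accumulation in cells expressing human recombinant 5-HT4 receptor, reported as pEC50 with intrinsic activity as % of the maximum response achieved by 5-HT.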

[28] = AUC (0 to t) in beagle dog at 2 mg/kg, po; type: ADME, organism-based, Canis lupus familiaris; design: dose 2 mg/kg, route oral; conditions: plasma
[29] = target: 5-hydroxytryptamine receptor 4 (Cavia porcellus) (UniProt O70528)
Chain of 5-hydroxytryptamine receptor 4 (Cavia porcellus) (O70528 whole entry): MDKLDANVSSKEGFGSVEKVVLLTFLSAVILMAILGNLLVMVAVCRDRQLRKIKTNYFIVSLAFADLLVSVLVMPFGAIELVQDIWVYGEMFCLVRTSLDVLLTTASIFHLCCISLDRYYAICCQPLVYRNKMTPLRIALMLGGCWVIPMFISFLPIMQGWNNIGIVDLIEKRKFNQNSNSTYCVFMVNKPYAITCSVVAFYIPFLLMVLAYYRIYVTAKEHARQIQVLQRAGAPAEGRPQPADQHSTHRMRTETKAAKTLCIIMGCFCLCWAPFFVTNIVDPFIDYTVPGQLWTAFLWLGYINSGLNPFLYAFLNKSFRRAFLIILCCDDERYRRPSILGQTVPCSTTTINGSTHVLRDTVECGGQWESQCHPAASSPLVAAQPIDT

Chain of 5-hydroxytryptamine receptor 7 (P34969 whole entry): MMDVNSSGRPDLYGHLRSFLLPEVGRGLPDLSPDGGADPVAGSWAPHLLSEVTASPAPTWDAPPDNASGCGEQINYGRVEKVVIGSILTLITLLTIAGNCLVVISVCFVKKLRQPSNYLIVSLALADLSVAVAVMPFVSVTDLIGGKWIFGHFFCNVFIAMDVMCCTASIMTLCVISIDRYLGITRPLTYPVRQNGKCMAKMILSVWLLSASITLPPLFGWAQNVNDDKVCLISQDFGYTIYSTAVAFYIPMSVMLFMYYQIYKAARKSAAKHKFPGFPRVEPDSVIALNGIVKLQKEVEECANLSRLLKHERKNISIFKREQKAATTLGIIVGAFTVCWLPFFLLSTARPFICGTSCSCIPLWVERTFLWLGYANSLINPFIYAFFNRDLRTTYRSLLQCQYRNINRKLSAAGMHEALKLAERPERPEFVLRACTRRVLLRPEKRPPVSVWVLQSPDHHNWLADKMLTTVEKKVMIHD
Chain of 5-hydroxytryptamine receptor 1B (Homo sapiens) (P28222 whole entry): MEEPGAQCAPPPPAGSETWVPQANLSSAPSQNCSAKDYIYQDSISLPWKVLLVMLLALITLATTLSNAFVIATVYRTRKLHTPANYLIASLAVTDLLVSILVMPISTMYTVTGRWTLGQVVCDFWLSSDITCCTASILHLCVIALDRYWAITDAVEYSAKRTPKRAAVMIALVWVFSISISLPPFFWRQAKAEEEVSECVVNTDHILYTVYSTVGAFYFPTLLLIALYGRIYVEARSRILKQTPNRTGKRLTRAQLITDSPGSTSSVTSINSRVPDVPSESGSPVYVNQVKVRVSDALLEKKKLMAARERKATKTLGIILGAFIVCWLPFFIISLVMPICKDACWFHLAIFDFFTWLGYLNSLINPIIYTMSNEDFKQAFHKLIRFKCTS
Chain of 5-hydroxytryptamine receptor 2A (P28223 whole entry): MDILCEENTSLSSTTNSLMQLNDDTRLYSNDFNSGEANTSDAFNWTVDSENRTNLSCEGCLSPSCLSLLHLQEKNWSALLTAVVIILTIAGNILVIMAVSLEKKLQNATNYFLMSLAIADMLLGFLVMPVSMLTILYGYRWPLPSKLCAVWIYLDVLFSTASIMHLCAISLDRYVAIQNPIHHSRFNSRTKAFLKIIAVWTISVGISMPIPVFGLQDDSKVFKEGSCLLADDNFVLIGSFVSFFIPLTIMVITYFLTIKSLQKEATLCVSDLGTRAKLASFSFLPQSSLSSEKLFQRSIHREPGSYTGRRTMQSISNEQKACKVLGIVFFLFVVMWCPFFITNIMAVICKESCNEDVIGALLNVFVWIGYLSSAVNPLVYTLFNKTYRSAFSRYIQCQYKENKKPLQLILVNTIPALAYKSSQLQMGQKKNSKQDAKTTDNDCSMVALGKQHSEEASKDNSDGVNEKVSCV
Chain of 5-hydroxytryptamine receptor 4 (Q13639 whole entry): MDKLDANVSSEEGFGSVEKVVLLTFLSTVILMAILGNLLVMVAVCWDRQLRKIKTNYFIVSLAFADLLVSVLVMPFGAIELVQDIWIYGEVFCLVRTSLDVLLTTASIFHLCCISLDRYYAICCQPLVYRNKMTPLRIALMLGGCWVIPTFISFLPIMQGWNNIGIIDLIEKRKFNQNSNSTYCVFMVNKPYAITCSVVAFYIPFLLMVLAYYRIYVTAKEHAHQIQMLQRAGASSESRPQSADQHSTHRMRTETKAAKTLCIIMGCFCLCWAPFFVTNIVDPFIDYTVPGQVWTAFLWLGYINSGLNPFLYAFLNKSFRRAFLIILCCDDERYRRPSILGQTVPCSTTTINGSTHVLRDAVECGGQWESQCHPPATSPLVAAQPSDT
Chain of 5-hydroxytryptamine receptor 6 (Homo sapiens) (P50406 whole entry): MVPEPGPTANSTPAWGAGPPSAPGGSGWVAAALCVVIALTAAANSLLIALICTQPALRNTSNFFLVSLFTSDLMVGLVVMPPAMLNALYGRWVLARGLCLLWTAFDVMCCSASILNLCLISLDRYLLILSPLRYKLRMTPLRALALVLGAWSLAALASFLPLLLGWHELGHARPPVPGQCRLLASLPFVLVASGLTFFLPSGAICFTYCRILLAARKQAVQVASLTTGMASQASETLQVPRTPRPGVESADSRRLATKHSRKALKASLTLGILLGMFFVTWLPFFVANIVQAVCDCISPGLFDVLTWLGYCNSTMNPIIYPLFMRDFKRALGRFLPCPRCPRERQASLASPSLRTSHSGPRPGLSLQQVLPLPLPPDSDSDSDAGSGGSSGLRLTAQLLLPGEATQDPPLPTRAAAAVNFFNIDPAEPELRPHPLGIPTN
Chain of 5-hydroxytryptamine receptor 2B (P41595 whole entry): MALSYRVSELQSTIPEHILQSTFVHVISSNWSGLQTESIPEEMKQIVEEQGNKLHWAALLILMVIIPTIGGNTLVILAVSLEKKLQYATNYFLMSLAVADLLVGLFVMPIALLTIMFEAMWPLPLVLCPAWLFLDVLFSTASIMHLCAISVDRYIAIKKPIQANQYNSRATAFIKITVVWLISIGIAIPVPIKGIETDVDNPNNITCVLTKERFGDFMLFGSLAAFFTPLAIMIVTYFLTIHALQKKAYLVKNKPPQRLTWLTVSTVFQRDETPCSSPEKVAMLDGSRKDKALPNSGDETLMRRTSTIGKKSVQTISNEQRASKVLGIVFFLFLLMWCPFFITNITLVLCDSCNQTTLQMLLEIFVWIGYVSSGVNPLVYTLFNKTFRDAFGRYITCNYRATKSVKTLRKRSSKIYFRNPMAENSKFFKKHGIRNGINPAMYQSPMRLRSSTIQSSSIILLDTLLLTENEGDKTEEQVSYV
Chain of 5-hydroxytryptamine receptor 1D (P28221 whole entry): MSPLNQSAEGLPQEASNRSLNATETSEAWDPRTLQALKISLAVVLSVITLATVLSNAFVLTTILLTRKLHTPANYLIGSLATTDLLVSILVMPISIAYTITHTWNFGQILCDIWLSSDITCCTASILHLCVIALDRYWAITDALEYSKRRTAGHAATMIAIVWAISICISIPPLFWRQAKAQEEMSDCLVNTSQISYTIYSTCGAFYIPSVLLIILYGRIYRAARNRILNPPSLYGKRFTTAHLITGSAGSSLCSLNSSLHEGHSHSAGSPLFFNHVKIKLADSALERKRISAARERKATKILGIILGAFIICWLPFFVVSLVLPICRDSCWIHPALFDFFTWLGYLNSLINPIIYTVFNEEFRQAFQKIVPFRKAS
Chain of 5-hydroxytryptamine receptor 5A (Homo sapiens) (P47898 whole entry): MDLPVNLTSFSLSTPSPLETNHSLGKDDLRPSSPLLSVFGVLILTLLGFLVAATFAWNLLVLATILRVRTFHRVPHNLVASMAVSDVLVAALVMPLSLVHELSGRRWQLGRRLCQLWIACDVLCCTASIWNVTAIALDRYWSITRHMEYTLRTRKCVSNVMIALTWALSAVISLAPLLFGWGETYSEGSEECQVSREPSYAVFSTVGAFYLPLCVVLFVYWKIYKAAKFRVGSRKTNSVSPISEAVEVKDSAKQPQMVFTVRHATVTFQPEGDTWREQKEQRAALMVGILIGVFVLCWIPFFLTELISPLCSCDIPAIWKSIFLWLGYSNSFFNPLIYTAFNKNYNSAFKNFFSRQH

COC(=O)N1CCC(CN2CCC(CNC(=O)c3cccc4[nH]c(C(C)C)nc34)CC2)CC1
Cmax [1]: 818 ng/mL
inhibition [2]: < 50%
Activity (Cavia porcellus): 40%
AUC(0-t) [3]: 1240 ng·h/mL
inhibition [4]: < 50%
inhibition [5]: < 50%
Activity (Rattus norvegicus [6]): 0.23 mg/kg
inhibition [7]: < 50%
half-life [8]: 3.5 h
Ki [9]: 100 µM
Activity [10]: Non-toxic
inhibition [11]: < 50%
inhibition [12]: < 50%
Activity [13]: Non-toxic
Activity (Homo sapiens): Active
Papp [14]: 54 ×10⁻⁶ cm/s
Activity (Rattus norvegicus [15]): Dose-dependent effect
ED50 (Rattus norvegicus [15]): 0.15 mg/kg
Cmax [16]: 464 ng/mL
half-life [17]: 1.43 h
inhibition [18]: < 50%
inhibition [19]: < 50%
half-life [20]: 12 h
Activity [21]: Non-toxic
bioavailability [22]: 77%
bioavailability [23]: 63%
inhibition [24]: < 50%
inhibition [25]: < 50%
half-life [26]: 1.6 h
Intrinsic activity [27]: 83%
AUC(0-t) [28]: 2280 ng·h/mL
pKb(app) [29]: 9.3

From ChEMBL document CHEMBL2401700, “Discovery of TD-8954, a clinical stage 5-HT(4) receptor agonist with gastrointestinal prokinetic properties” (Bioorg Med Chem Lett, 2013)
